From ChEMBL document CHEMBL3244088, “Antitumor agents 32. Synthesis and antitumor activity of cyclopentenone derivatives related to helenalin” (1978) come the findings set out here.

Holding throughout (assay type): functional
Test [1] can be described thus: Cytotoxicity against human Hep2 cells assessed a growth inhibition by rapid microtiter technique. The note with it: HEp-2, read-out: ED50 (the source's name). The method, boiled down:
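Human laryngeal epidermoid carcinoma H.Ep.-2 cells run in a rapid microtiter cytotoxicity assay. ED50 is calculated as the dose that inhibits net cell growth to 50% of control growth. Compounds with ED50 ≤ 4 µg/mL are scored active.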

The test system of test [2] is P388. Put plainly: Antitumor activity against mouse P388 cells allografted in DBA/2 mouse assessed as increase in survival rate at 5 mg/kg/day, ip administered for 2 weeks relative to control. The note with it: route intraperitoneal.
Test [3] concerns W256. Briefly: Antitumor activity against […] allografted in Sprague-Dawley rat assessed as increase in survival rate at 2.5 mg/kg/day, ip relative to control. The note with it: route intraperitoneal. The method, boiled down: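 Walker 256 ascites carcinosarcoma: 10^6 tumor cells implanted ip into male Sprague-Dawley rats (~80 g), with daily ip dosing of compounds. Result expressed as T/C; a T/C ≥ 125% counts as active. Melphalan was the positive standard. Animal numbers per group were recorded for each test.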

For test [4], the system named is P388. Briefly: Antitumor activity against mouse P388 cells allografted in DBA/2 mouse assessed as increase in survival rate at 4 mg/kg/day, ip administered for 2 weeks relative to control. The note with it: route intraperitoneal.
Test [5] relates to W256. Put plainly: Antitumor activity against […] allografted in Sprague-Dawley rat assessed as increase in survival rate at 1.25 mg/kg/day, ip relative to control. The note with it: route intraperitoneal.
Test [6] deals with P388. Put plainly: Antitumor activity against mouse P388 cells allografted in DBA/2 mouse assessed as increase in survival rate at 25 mg/kg/day, ip administered for 2 weeks relative to control. The note with it: route intraperitoneal.
Test [7] deals with P388. Briefly: Antitumor activity against mouse P388 cells allografted in DBA/2 mouse assessed as increase in survival rate at 16.8 mg/kg/day, ip administered for 2 weeks relative to control. The note with it: route intraperitoneal.

Values after ≈ are worked out from the molar mass of the structure shown.

With `CC1(CO)CC=CC1=O` (stereo not drawn), in test [1], the EC50 was 15.8 µg/mL (≈ 125 µM). Moreover, the T/C stood at 105% with P388 [2] and 100% in the test on W256 [3].
The like results for `CC(=O)OCC1(C)CC=CC1=O` (stereo not drawn) were, in that order, 18.3 µg/mL (≈ 109 µM), 105% and 105%.
With `CC1(COC(=O)/C=C/c2ccccc2)CC=CC1=O` (stereo not drawn), the EC50 in test [1] was 3.5 µg/mL (≈ 13.7 µM). Moreover, the figures for the T/C in the test on P388 [4] and with W256 [3] were 131% and 136%, respectively.
`COc1cc(C(=O)OCC2(C)CC=CC2=O)cc(OC)c1OC` (stereo not drawn): in test [1], the EC50 came to 3.6 µg/mL (≈ 11.2 µM). Further, the T/C is 140% with P388 [2] and 223% in the test on W256 [5].
Regarding `CC1(COC(=O)CCCCCCCCC(=O)OCC2(C)CC=CC2=O)CC=CC1=O` (stereo not drawn), the EC50 in test [1] is 14.6 µg/mL (≈ 34.9 µM). For the same molecule, the T/C is on record as 109% with P388 [4] and 108% in the test with W256 [3].
As for `CCOC(=O)C1(C)CC=CC1=O` (stereo not drawn), the EC50 in test [1] was determined as 17.2 µg/mL (≈ 102 µM). Further, the T/C with P388 [2] and with W256 [3] was 103% throughout.
As to `O=C1C=CCC1`, the EC50 in test [1] is greater than 50 µg/mL. The T/C in the test on P388 [2] was found to be 121%; with W256 [3] it was 188%.
`CCOC(=O)/C=C/c1ccccc1` [ETHYL CINNAMATE]: the EC50 in test [1] was greater than 50 µg/mL.
With `O=c1[nH]cc(F)c(=O)[nH]1` [FLUOROURACIL], in the test on P388 [6], the T/C is reported as 186%.
With `C=C1C(=O)O[C@@H]2C[C@@H](C)[C@@H]3C=CC(=O)[C@@]3(C)[C@@H](O)[C@H]12` [HELENALIN], in test [1], the EC50 came to 0.08 µg/mL (≈ 0.305 µM). The T/C in the test with W256 [3] is recorded as 316%; with P388 [7], 127%.
On to `N[C@@H](Cc1ccc(N(CCCl)CCCl)cc1)C(=O)O` [MELPHALAN], for which the T/C with P388 [6] worked out at 168%; in the test with W256 [3], 317%.
